Measured values reported in ChEMBL document CHEMBL1128471, “Reversible inhibitors of the gastric (H+/K+)-ATPase. 4. Identification of an inhibitor with an intermediate duration of action” (J Med Chem, 1995).

Key:
[1] = target: Potassium-transporting ATPase (Sus scrofa, UniProt P19156); assay: Inhibition of K+ -stimulated gastric ATPase activity was measured using lyophilized gastric vesicles at pH 7; assay type: tissue-based, Stomach
How it was run: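 K+-stimulated ATPase activity was measured in lyophilized (permeabilized) gastric vesicles at pH 7. The value is an IC50, or percent inhibition at the stated concentration where no IC50 could be determined.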

[2] = target: T1, Potassium-transporting ATPase (Rattus norvegicus) (UniProt P09626+P18598); assay: Inhibition of pentagastrin-stimulated gastric acid secretion at a single dose of 10 umol/kg.; assay type: functional; conditions: Stomach
How it was run: (§1)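 Anesthetized, lumen-perfused rats were given pentagastrin to stimulate gastric acid secretion, and compounds were given iv. The value is an ED50 (µmol/kg iv) with 95% confidence limits, or percent inhibition ± SEM at a single 10 µmol/kg iv dose.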

[3] = target: T1, Potassium-transporting ATPase (Rattus norvegicus); assay: Inhibition of pentagastrin-stimulated gastric acid secretion in the anesthetized rat after iv administration; assay type: functional, organism-based; conditions: Stomach; how it was run: as §1
Canis familiaris = assay: Mean percent peak inhibition of histamine-stimulated gastric acid secretion in the heidenhain pouch dog following a single dose of 1 umol/kg through iv administration.; assay type: functional; conditions: Canis lupus familiaris, Stomach

Chain of Potassium-transporting ATPase (P18434 whole entry): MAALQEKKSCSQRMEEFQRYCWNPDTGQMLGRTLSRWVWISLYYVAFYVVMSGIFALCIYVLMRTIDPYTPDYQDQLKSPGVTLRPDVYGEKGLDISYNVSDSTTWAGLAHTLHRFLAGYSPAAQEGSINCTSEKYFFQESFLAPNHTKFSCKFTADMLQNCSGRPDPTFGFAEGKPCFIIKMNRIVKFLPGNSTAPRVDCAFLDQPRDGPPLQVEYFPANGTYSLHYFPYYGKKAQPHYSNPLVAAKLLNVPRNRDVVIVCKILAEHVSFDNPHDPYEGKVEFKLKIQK
Chain of Potassium-transporting ATPase (P19156 whole entry): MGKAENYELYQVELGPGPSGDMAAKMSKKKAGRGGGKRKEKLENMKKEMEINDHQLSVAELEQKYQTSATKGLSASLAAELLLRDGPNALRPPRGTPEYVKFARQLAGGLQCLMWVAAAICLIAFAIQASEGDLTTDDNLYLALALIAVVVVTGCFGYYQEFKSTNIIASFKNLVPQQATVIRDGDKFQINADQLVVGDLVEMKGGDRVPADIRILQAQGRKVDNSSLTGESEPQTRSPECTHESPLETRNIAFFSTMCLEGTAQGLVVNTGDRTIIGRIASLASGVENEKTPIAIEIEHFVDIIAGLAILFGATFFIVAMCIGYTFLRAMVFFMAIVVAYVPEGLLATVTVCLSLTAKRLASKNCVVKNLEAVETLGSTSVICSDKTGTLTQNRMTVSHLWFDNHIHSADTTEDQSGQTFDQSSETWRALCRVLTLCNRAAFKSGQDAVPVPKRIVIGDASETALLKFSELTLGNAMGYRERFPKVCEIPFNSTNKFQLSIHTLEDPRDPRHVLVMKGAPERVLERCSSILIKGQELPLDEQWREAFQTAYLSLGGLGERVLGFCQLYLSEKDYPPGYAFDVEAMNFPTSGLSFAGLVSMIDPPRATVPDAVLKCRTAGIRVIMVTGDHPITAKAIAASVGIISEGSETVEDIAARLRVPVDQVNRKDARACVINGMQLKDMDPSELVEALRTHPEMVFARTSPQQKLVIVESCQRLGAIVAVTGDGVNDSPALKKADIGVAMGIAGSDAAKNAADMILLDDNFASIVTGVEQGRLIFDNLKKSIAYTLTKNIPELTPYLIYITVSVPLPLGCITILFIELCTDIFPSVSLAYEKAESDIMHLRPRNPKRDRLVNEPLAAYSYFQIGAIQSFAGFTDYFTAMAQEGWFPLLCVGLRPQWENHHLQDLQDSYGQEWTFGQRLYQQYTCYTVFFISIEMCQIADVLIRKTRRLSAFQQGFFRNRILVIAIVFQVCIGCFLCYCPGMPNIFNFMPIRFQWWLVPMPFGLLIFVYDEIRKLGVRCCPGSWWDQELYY

Row | SMILES | IC50 [1] | inhibition [2] | ED50 [3] | inhibition in vivo at 1 µmol/kg (Canis familiaris)
1 | CCCC(=O)c1cnc2c(OC)cccc2c1Nc1ccc(O)cc1 | 670 nM | 39% | – | –
2 | CCCC(=O)c1cnc2c(C3COCO3)cccc2c1Nc1ccccc1C (stereo not drawn) | 36000 nM | 31% | – | –
3 | CCCC(=O)c1cnc2cc(O)ccc2c1Nc1ccccc1C | 1200 nM | 56% | – | –
4 | CCCC(=O)c1cnc2c(C(N)=O)cccc2c1Nc1ccccc1C | 1900 nM | 39% | – | –
5 | CCCC(=O)c1cnc2c(OC)cc(O)cc2c1Nc1ccccc1C | 1300 nM | 63% | – | –
6 | CCCC(=O)c1c(C)nc2ccccc2c1Nc1ccccc1C | 34000 nM | – | – | –
7 | CCCC(=O)c1cnc2c(C)cccc2c1Nc1ccc(OC)cc1C | 1700 nM | – | 4.7 µmol/kg | –
8 | CCCC(=O)c1cnc2c(C3OC3CO)cccc2c1Nc1ccccc1C (stereo in doubt; 29a) | – | 56% | – | –
9 | CCCC(=O)c1cnc2c(NCCc3c[nH]cn3)cccc2c1Nc1ccccc1C | – | 31% | – | –
10 | CCCC(=O)c1cnc2c(NCCCN3CCOCC3)cccc2c1Nc1ccccc1C | 2400 nM | 47% | – | –
11 | Cc1cc(F)ccc1Nc1c(C(=O)C(C)C)cnc2c(O)cccc12 | 2700 nM | 20% | – | –
12 | CCCC(=O)c1cnc2ccc(O)cc2c1Nc1ccccc1C | 240 nM | 58% | – | –
13 | CCCC(=O)c1cnc2c(OCCOCCOCCO)cccc2c1Nc1ccc(F)cc1C | 3600 nM | 51% | – | –
14 | CCCC(=O)c1cnc2c(OCCOCCO)cccc2c1Nc1ccc(F)cc1C | – | 49% | – | –
15 | CCCC(=O)c1cnc2c(C(O)CN3CCOCC3)cccc2c1Nc1ccccc1C (stereo not drawn) | – | 4% | – | –
16 | CCCC(=O)c1cnc2c(OC)cccc2c1Nc1ccc(C)cc1C | 4300 nM | 59% | – | –
17 | CCCC(=O)c1cnc2c(OCCCN3CCCC3)cccc2c1Nc1ccccc1C | 510 nM | 31% | – | –
18 | CCC(=O)c1cnc2c(OCCCNc3nccs3)cccc2c1Nc1c(C)cccc1C | 1700 nM | 48% | – | –
19 | CCCC(=O)c1cnc2ccccc2c1Nc1ccccc1C | – | – | 5.45 µmol/kg | –
20 | C=CC(O)c1cccc2c(Nc3ccccc3C)c(C(=O)CCC)cnc12 (stereo not drawn) | 660 nM | 49% | – | –
21 | CCCC(=O)c1cnc2c(OCCCO)cccc2c1Nc1c(C)cccc1C | 1210 nM | 75% | – | –
22 | CCCC(=O)c1cnc2c(OCCCc3nc4ccccc4[nH]3)cccc2c1Nc1c(C)cccc1C | 1400 nM | 50% | – | –

Row | SMILES | IC50 [1] | inhibition [2] | ED50 [3] | inhibition in vivo at 1 µmol/kg (Canis familiaris)
23 | CCCC(=O)c1cnc2c(C)cccc2c1Nc1ccccc1OC | 2200 nM | – | 3.98 µmol/kg | –
24 | CCCC(=O)c1cnc2c(OCCCN(C)CCCc3ccccc3)cccc2c1Nc1ccccc1C | 740 nM | 52% | – | –
25 | CCCC(=O)c1cnc2c(N)cccc2c1Nc1c(C)cccc1C | 5800 nM | 57% | – | –
26 | CCC(=O)c1cnc2c(O)cccc2c1Nc1ccc(F)cc1C | 1900 nM | 48% | – | –
27 | CCCC(=O)c1cnc2c(C(O)CN(C)C)cccc2c1Nc1ccccc1C (stereo not drawn) | – | 11% | – | –
28 | CCCC(=O)c1cnc2c(OCCCN3CCCCC3)cccc2c1Nc1ccccc1C | 500 nM | 31% | – | –
29 | CCCC(=O)c1cnc2c(OC)cccc2c1Nc1cccc(CO)c1C | 6000 nM | 44% | – | –
30 | CCC(=O)c1cnc2c(O)cccc2c1Nc1ccccc1C | 860 nM | 45% | – | –
31 | CCCC(=O)c1cnc2ccc(CO)cc2c1Nc1ccccc1C | – | 46% | – | –
32 | CCCC(=O)c1cnc2c(OCCCNc3ccccn3)cccc2c1Nc1c(C)cccc1C | 900 nM | 49% | – | –
33 | CCCC(=O)c1cnc2c(OCCCN(C)C)cccc2c1Nc1ccc(F)cc1C | – | 37% | – | –
34 | CCCC(=O)c1cnc2c(OC)cccc2c1Nc1cc(C)ccc1C | 2500 nM | 48% | – | –
35 | CCCC(=O)c1cnc2c(OC)cccc2c1Nc1ccccc1OCC | 2000 nM | – | 4.9 µmol/kg | –
36 | CCCC(=O)c1cnc2c(C3OC3CO)cccc2c1Nc1ccccc1C (stereo in doubt; 29b) [listing 1 of 2 here] | – | 52% | – | –
37 | CCCC(=O)c1cnc2c(C=O)cccc2c1Nc1ccccc1C | 1200 nM | 64% | – | 51%
38 | CCCC(=O)c1cnc2c(OCCCN(C)C)cccc2c1Nc1ccccc1C | 390 nM | 43% | – | 14%
39 | Cc1ccccc1Nc1c(C(=O)C(C)C)cnc2c(CO)cccc12 | – | – | 1.86 µmol/kg | –
40 | CCCC(=O)c1cnc2c(CC(=O)OC)cccc2c1Nc1ccccc1C | 5400 nM | 43% | – | –
41 | CCCC(=O)c1cnc2ccc(N)cc2c1Nc1c(C)cccc1C | 160 nM | 35% | – | –
42 | CCCC(=O)c1cnc2c(/C=C/CO)cccc2c1Nc1ccccc1C | 2300 nM | 68% | – | 17%
43 | CCCC(=O)c1cnc2c(OC)cccc2c1Nc1ccccc1COC | – | 43% | – | –
44 | CCCC(=O)c1cnc2c(NCCO)cccc2c1Nc1ccccc1C | 7100 nM | 62% | – | –

Row | SMILES | IC50 [1] | inhibition [2] | ED50 [3] | inhibition in vivo at 1 µmol/kg (Canis familiaris)
45 | CCCC(=O)c1cnc2c(N)cccc2c1Nc1ccccc1C | 6000 nM | 59% | – | –
46 | CCCC(=O)c1cnc2c(OC)cccc2c1Nc1ccc(N(C)C)cc1C | 2320 nM | 20% | – | –
47 | CCCC(=O)c1cnc2c(OC)cccc2c1Nc1ccc(OC)cc1OC | 2100 nM | 53% | – | –
48 | CCCC(=O)c1cnc2c(OC)cccc2c1Nc1ccccc1CO | – | 33% | – | –
49 | CCCC(=O)c1cnc2c(C3OC3CO)cccc2c1Nc1ccccc1C (stereo in doubt; 29b) [listing 2 of 2 here] | 3100 nM | – | – | –
50 | CCCC(=O)c1cnc2c(O)cccc2c1Nc1ccccc1C | 3300 nM | 39% | – | –
51 | CCCC(=O)c1cnc2c(CC(=O)O)cccc2c1Nc1ccccc1C | 7200 nM | 24% | – | –
52 | CCCC(=O)c1cnc2ccc(OC)cc2c1Nc1ccccc1C | 7000 nM | 59% | – | –
53 | CCCC(=O)c1cnc2c(OCCCN(C)Cc3ccccc3)cccc2c1Nc1ccccc1C | 650 nM | 39% | – | –
54 | CCCC(=O)c1cnc2c(OC)cccc2c1Nc1c(C)cc(O)c(O)c1C | 2800 nM | 50% | – | –
55 | CCCC(=O)c1cnc2c(OC)cccc2c1Nc1ccc(NS(C)(=O)=O)cc1C | 45000 nM | – | – | –
56 | CCCC(=O)c1cnc2c(OCCCC(N)=O)cccc2c1Nc1c(C)cccc1C | 2200 nM | 72% | – | –
57 | CCCC(=O)c1cnc2c(OCCCC(=O)NC(C)(C)CO)cccc2c1Nc1c(C)cccc1C | 2800 nM | 61% | – | –
58 | COCCOc1cccc2c(Nc3ccc(F)cc3C)c(C(=O)C(C)C)cnc12 | 1700 nM | 57% | – | –
59 | CCCC(=O)c1cnc2c(C(=O)OC)cccc2c1Nc1ccccc1C | 580 nM | – | 13.4 µmol/kg | –
60 | CCCC(=O)c1cnc2c(OCCO)cccc2c1Nc1ccc(O)cc1C | 210 nM | 70% | – | –
61 | CCCC(=O)c1cnc2c(OC)cccc2c1Nc1cc(C)cc(C)c1 | 11300 nM | 39% | – | –
62 | CCCC(=O)c1cnc2c(OC)cccc2c1Nc1ccccc1O | 1300 nM | 41% | – | –
63 | CCCC(=O)c1cnc2c(CO)cccc2c1Nc1ccc(F)cc1C | – | 55% | – | –
64 | CCCC(=O)c1cnc2c(COC(=O)CC)cccc2c1Nc1ccccc1C | 18400 nM | – | – | –
65 | Cc1ccccc1Nc1c(C(=O)C(C)C)cnc2c(O)cccc12 | 1200 nM | 48% | – | –
66 | CCCC(=O)c1cnc2c(C(C)=O)cccc2c1Nc1ccccc1C | 1500 nM | 37% | – | –

Row | SMILES | IC50 [1] | inhibition [2] | ED50 [3] | inhibition in vivo at 1 µmol/kg (Canis familiaris)
67 | CCCC(=O)c1cnc2c(OCCCc3c[nH]cn3)cccc2c1Nc1c(C)cccc1C | – | 40% | – | –
68 | CCCC(=O)c1cnc2c(OCCCC(=O)OCC)cccc2c1Nc1ccccc1C | 1600 nM | 52% | – | –
69 | CCCC(=O)c1cnc2c(OC)cc(O)cc2c1Nc1ccc(F)cc1C | 2100 nM | 54% | – | –
70 | CCCC(=O)c1cnc2c(OCCCC(=O)Nc3ccncc3)cccc2c1Nc1ccccc1C | 2600 nM | 46% | – | –
71 | CCCC(=O)c1cnc2c(C(C)=O)cccc2c1Nc1ccc(O)cc1C | 550 nM | 44% | – | –
72 | CCCC(=O)c1cnc2c(OC)cccc2c1Nc1ccc(N)cc1C | 1500 nM | 15% | – | –
73 | CCCC(=O)c1cnc2c(COC(=O)NC)cccc2c1Nc1ccccc1C | 6600 nM | 49% | – | –
74 | CCCC(=O)c1cnc2c(OCCCc3cnc[nH]3)cccc2c1Nc1c(C)cccc1C | 600 nM | – | – | –
75 | CCCC(=O)c1cnc2c(OC)cccc2c1Nc1ccc(NC(C)=O)cc1C | 12000 nM | – | – | –
76 | CCCC(=O)c1cnc2c(OCCCN3CCOCC3)cccc2c1Nc1ccccc1C | 890 nM | 48% | – | –
77 | CCCC(=O)c1cnc2c(C)cccc2c1Nc1ccccc1Cl | 6300 nM | – | – | –
78 | CCCC(=O)c1cnc2ccc(O)cc2c1Nc1ccc(O)cc1C | 71 nM | 51% | – | –
79 | CCCC(=O)c1cnc2c(OC)cccc2c1Nc1cc(CO)ccc1C | – | 25% | – | –
80 | CCCC(=O)c1cnc2c(OCCN(C)C)cccc2c1Nc1ccccc1C | 520 nM | 22% | – | –
81 | CCCC(=O)c1cnc2c(OC)cccc2c1Nc1ccc(OCCCn2ccnc2)cc1C | 34000 nM | – | – | –
82 | CCCC(=O)c1cnc2c(NCCc3cnc[nH]3)cccc2c1Nc1ccccc1C | 1400 nM | – | – | –
83 | CCCC(=O)c1cnc2c(OC)cccc2c1Nc1c(OC)cc(OC)cc1OC | 4600 nM | 24% | – | –
84 | CCCC(=O)c1cnc2c(O)cccc2c1Nc1ccc(F)cc1C | 7600 nM | 33% | – | –
85 | CCC(=O)c1cnc2c(Oc3ccccn3)cccc2c1Nc1c(C)cccc1C | 4700 nM | 77% | – | 81%
86 | CCCC(=O)c1cnc2c(Oc3ccnc(Cl)c3)cccc2c1Nc1ccccc1C | 6900 nM | 33% | – | –
87 | CCCC(=O)c1cnc2c(OC)cccc2c1Nc1c(C)cc2c(c1C)OCO2 | – | 51% | – | –
